Source: PubChem
OXTR potentiate: human OXTR potentiators, primary screen, fluorescence, CHO-OTR cells, Fluo-8 calcium. Oxytocin receptor (Homo sapiens), P30559. Fluo-8 calcium fluorescence, potentiator mode; 0% = oxytocin EC15, 100% = EC100. activation, % at 3 µM. hit rate 0.061% among 320,000;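 active = activation above that plate's cutoff, the mean activation of tested compounds plus 3 SD, cut at about 6.6% in these data, passing the limit was not always enough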;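 note: 100% uses oxytocin at 75 nM as the full agonist control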
Target sequence (P30559 whole entry, looked up): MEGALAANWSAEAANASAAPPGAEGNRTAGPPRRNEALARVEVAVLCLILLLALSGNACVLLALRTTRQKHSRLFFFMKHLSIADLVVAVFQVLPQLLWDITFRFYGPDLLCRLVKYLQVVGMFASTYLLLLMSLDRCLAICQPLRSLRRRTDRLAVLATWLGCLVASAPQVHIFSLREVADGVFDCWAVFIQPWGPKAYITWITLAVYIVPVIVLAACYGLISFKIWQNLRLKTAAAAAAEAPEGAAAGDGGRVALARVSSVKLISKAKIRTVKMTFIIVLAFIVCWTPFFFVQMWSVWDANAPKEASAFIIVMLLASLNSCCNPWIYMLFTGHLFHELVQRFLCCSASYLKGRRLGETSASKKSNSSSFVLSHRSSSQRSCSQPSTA
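Material: human OTR in CHO cells. Compound: 3.0 µM, one dose. Timing: compound 6 min at room temperature before oxytocin, 100 s read. Evaluation: % activation of max/min ratio relative to oxytocin controls. Replication: single well per compound, singlicate. Signal: Fluo-8 calcium dye fluorescence.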
CHO parental Ca: ATP-evoked calcium signal inhibitors, parental CHO, primary screen, counter-screen for OX1R antagonist project, cell-based, fluorescence, Fluo-8 calcium dye; parental CHO-K1, ATP-induced calcium, Fluo-8 fluorescence; inhibition, % at 5.6 µM; hit rate 0.63% among 330,000;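 active = inhibition above that plate's mean sample inhibition plus 3 SD, cut at about 26% in these data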;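 note: 0% = ATP-challenged DMSO wells and 100% = DMSO wells without ATP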
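Assay system – parental CHO cells · Reagent – ATP stimulus · Detection – intracellular calcium via Fluo-8 no-wash fluorescent dye · Evaluation – percent inhibition of ATP-evoked calcium rise, normalized to controls · Controls – ATP wells versus no-ATP DMSO wells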
OXTR ag: human OXTR agonists, primary screen, fluorescence, CHO-OTR cells, Fluo-8 calcium | Oxytocin receptor (Homo sapiens), P30559 | AID 2435, 2010 | Fluo-8 calcium fluorescence; normalized: DMSO 0%, oxytocin 100% | hit rate 0.32% among 320,000 | activation, % at 3 µM;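 active = activation above the mean of all tested compounds plus 3 SD, cutoff set per screening run, cut at about 20% in these data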;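 note: peak over basal fluorescence ratio from a 100 s FLIPR kinetic read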
V1aR counter: agonists of human V1a receptor, primary screen, counter-screen for OXTR agonist project, fluorescence, CHO-V1R cells; Vasopressin V1a receptor (Homo sapiens), P37288; Fluo-8 calcium fluorescence, agonist mode; 0% DMSO, 100% 3 nM vasopressin; activation, % at 3 µM; hit rate 0.25% among 320,000; AID 2797, 2010;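 active = activation above the mean activation of all tested compounds plus 3 SD, per screening run, cut at about 20% in these data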;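 note: signal is peak over basal fluorescence ratio across a 100 second FLIPR read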
OX1R antag-1: OX1R (HCRTR1) antagonists, primary screen, fluorescence, CHO/OX1R cells, Fluo-8 calcium, orexin A | hit rate 0.43% among 330,000 | inhibition, % at 5 µM | Fluo-8 calcium fluorescence;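 active = inhibition above its plate's threshold, mean inhibition of all tested compounds on the plate plus 3 SD, cut at about 37% in these data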;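 note: 0% = orexin A challenge wells and 100% = SB-334867-A antagonist wells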
OX1R antag-2: antagonists of human orexin 1 receptor (OX1R); OX1R-expressing cells, FRET antagonist read-out; inhibition, % at 6.6 µM; hit rate 1.8% among 330,000; AID 485270, 2010; in the data active = inhibition mostly above about 38%, no sharp cut-off; inactive = mostly below about 40%;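 note: 0% = agonist challenge alone and 100% = reference antagonist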
* hit, by the source's call; x = no result shown. Rows were chosen to be rich in hits. Some 2.6% of all compounds tested hit in one or more screens of this group.

SMILES	OXTR potentiate	CHO parental Ca	OXTR ag	V1aR counter	OX1R antag-1	OX1R antag-2
Cc1onc(-c2ccccc2)c1NC(=O)Nc1c(-c2ccccc2)noc1C	1	-24	0	1	-23	51*
COc1ccc(COn2c(=O)c(C)[n+]([O-])c3ccccc32)cc1OC	1	-6	0	0	-26	41
Cc1nn(CC(=O)N(CC(C)C)C2CCS(=O)(=O)C2)c(C)c1[N+](=O)[O-] (centres undefined)	1	-7	1	1	-8	4
CC(C)n1c(=N)c(C(=O)NCCc2ccccc2)cc2c(=O)n3ccccc3nc21	-2	-18	-1	-1	-16	55*
CCOC(=O)c1c(-c2ccccc2)nnn1-c1nc(OCC)nc(N2CCCCC2)n1	-6	52*	-2	-1	-25	7
COc1ccc(-c2nc3ccccn3c2CN2CCN(c3ccccc3F)CC2)cc1	6	-46	-2	-1	-34	11
OCC[C@H]1C[C@H](O)[C@@H](O)[C@]2(OCCc3ccccc32)O1	-7	2	1	1	1	12
O=C(CCc1ccncc1)NC1CCCc2c1cnn2-c1ccc(F)cc1F (centres undefined)	-6	-3	6	7	-13	6
CCCn1c(=N)c(C#N)cc2c(=O)n3ccccc3nc21	-3	-2	0	2	9	47*
Cc1cc([N+](=O)[O-])cc2ncccc12	-9	6	0	0	0	69*
O=C(Cn1c(=O)c2cccn2c2cccnc21)N1CCN(c2ccccc2F)CC1	3	-27	0	0	-20	11
CCc1ccccc1NC(=O)CN1C(=O)c2ccccc2S1(=O)=O	-10	-4	1	2	-18	12
COc1ccc(-c2c(-c3cc(OC)cc(OC)c3)n(C)c3ccc(-c4ccc(S(N)(=O)=O)cc4)cc23)cc1	-1	6	0	0	-3	5
COc1ccc(/C=C/C(=O)c2ccc(O)cc2)cc1	-2	-1	1	1	3	10
Cc1ccc(NC(=O)NNS(=O)(=O)c2ccc(Br)cc2)cc1	-11	-15	3	1	-9	17
O=C(Nc1ccccc1N1CCOCC1)c1ccc([N+](=O)[O-])o1	-4	-4	0	1	-12	24
CN(CCCC(=O)NCc1ccc2c(c1)OCO2)S(=O)(=O)c1ccc([N+](=O)[O-])cc1	-8	0	2	4	-13	66*
O=C(OCn1ncc(Br)c(Br)c1=O)c1ccccc1Cl	11	-3	-1	-1	2	35
NS(=O)(=O)c1ccc(CCNC(=O)c2ccc3c(c2)N(Cc2ccccc2)CCS3)cc1	-13	-7	4	2	-6	70*
CCN(C(=O)CSc1ccc2ccccc2n1)C1CCCCC1	-4	-20	-2	0	6	24
CC1CCCC(NC(=S)Nc2ccc(SC(F)F)cc2)C1C (centres undefined)	-14	48*	8	7	60*	35
O=C(O)Cn1c(SCCOc2ccccc2)nc2ccccc21	-5	-11	1	1	8	43*
C[C@H](NC(=O)Cc1cccc2ccccc12)C(=O)N1CCOCC1	2	-11	0	0	3	2
O=c1c2ccccc2oc2cc(C#Cc3ccccn3)ccc12	-6	-2	0	0	-8	13
Clc1cccc(Cl)c1C[n+]1ccc2ccccc2c1	3	4	1	1	-2	23
CC(C)NS(=O)(=O)c1ccc(CCC(=O)Nc2cc(Cl)ccc2Oc2ccccc2)cc1	-17	44*	2	2	31	59
CCOC(=O)c1c(C)[nH]c(C(=O)COC(=O)c2ccc(O)cc2)c1C	-13	27*	8	6	10	8
